Experimental data published in ChEMBL document CHEMBL4304839, “Development of a novel class of peroxisome proliferator-activated receptor (PPAR) gamma ligands as an anticancer agent with a unique binding mode based on a non-thiazolidinedione scaffold” (Bioorg Med Chem, 2019).
The source made the active and inactive calls. The rule behind the calls is not given here.

Columns and labels:
[1] = biological target: T1, Peroxisome proliferator-activated receptor gamma (Homo sapiens) (UniProt P37231); assay: Agonist activity at PPARgamma in human MKN45 cells assessed as induction of cell aggregation incubated for 5 days by Hoechst 33342 staining based IN cell analyzer method relative to (E)-3-(1-(8-((4-methyl-2-propyl-1H-benzo[d]imidazol-1-yl)methyl)dibenzo[b,e]oxepin-11(6H)-ylidene)ethyl)-1,2,4-oxadiazol-5(4H)-one
T1 sequence (whole entry): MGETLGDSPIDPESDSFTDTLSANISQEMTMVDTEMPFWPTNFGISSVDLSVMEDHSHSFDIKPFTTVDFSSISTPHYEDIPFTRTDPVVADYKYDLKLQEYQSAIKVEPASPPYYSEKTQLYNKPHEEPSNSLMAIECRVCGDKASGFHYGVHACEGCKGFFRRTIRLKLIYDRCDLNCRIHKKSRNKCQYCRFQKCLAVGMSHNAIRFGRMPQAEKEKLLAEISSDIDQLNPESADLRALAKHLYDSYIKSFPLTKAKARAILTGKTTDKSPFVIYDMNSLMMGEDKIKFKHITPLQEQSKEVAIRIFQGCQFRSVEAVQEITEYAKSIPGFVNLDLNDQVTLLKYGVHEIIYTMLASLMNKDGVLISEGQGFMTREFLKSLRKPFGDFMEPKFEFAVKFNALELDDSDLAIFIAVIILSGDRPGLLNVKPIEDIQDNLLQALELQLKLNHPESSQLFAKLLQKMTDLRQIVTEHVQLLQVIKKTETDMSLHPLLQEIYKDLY
In short: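 MKN45 cells in RPMI1640 with 10% FBS at 37 °C, 5% CO2, seeded 2500 cells/well and exposed to compound 1-1000 nM (n = 3 per concentration) for 5 days. Nuclei stained with Hoechst 33342, imaged on IN Cell Analyzer, nuclear area computed. Maximum activity expressed as % of reference compound maximum; EC50 = concentration giving 50% of own maximum.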

[2] = biological target: T2, Peroxisome proliferator-activated receptor gamma (Homo sapiens, UniProt P37231); assay: Transactivation of chimeric GAL4-fused human PPARgamma transfected in HEK293EBNA cells measured at 24 hrs after drug treatment by steady-Glo luciferase assay reagent based luminescence assay; format: cell-based
T2 sequence (P37231 whole entry): T1 sequence (whole entry)
In short: (§1)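 HEK293EBNA cells in DMEM with 10% FBS, 37 °C, 5% CO2, transiently co-transfected with pM-human PPARγ/GAL4 expression vector and pZAC19-Luc reporter; 24 h later plated and treated with compound 1-3000 nM (n = 3 per concentration), diluted from DMSO in unsupplemented DMEM, for 24 h. Steady-Glo luciferase readout, normalized to pioglitazone 1000 nM (100%); EC50 at 50% of own maximum.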

[3] = AUC in BALB/c mouse at 10 mg/kg, po by LC-MS/MS analysis; format: ADME, organism-based; conditions: in vivo
In short: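 Male BALB/c mice, single oral dose 10 mg/kg (n = 2). Tail-vein blood at set times, plasma protein-precipitated with acetonitrile plus internal standard, LC-MS/MS (APCI, positive ion), quantified against standard curve in control plasma; AUC by noncompartmental analysis of concentration-time profile.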

[4] = biological target: T1, Peroxisome proliferator-activated receptor gamma (Homo sapiens); assay: Transactivation of chimeric GAL4-fused human PPARgamma transfected in HEK293EBNA cells measured at 24 hrs after drug treatment by steady-Glo luciferase assay reagent based luminescence assay relative to pioglitazone; format: cell-based; in short: as §1
[5] = Intrinsic clearance in human liver microsomes incubated for 30 mins in presence of NADPH by LC-MS/MS analysis
[6] = Toxicity in C57BL/6 mouse assessed as hematocrit level at 40 mg/kg (reference value: 45%); format: organism-based; conditions: in vivo
Homo sapiens [7] = assay: Antitumour activity against human AsPC1/AG1 cells xenografted in SCID mouse assessed as increase in angptl4 mRNA expression at 100 mg/kg, po bid for 14 days starting from 7th day post tumor inoculation and measured at 4 hrs post last dose by qRT-PCR analysis
Homo sapiens [8] = assay: Antitumour activity against human AsPC1/AG1 cells xenografted in SCID mouse assessed as reduction in tumor volume at 12.5 to 100 mg/kg, po bid for 14 days starting from 7th day post tumor inoculation; format: functional, organism-based
In short: (§2)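 Male SCID mice (8 weeks) inoculated s.c. with 3×10^7 AsPC-1/AG1 cells; from day 7, randomized by tumour volume into groups of 5 given 12.5, 25, 50 or 100 mg/kg or 0.5% MC400 vehicle orally twice daily for 14 days. Volume = 0.5 × major × minor² measured twice weekly; relative volume V/V0 versus day 0; Steel test, P < 0.05.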

Homo sapiens [9] = assay: Antitumour activity against human AsPC1/AG1 cells xenografted in SCID mouse assessed as saturated level of reduction in tumor volume at >25 mg/kg, po bid for 14 days starting from 7th day post tumor inoculation and measured after 10 days; format: functional, organism-based; in short: as §2
[10] = Toxicity in Crlj:CD1(ICR) mouse assessed as serum hematocrit value at 50 mg/kg, po bid for 4 days by micro-hematocrit method (reference value: 44.1%); format: organism-based; conditions: in vivo, 96 h
Homo sapiens [11] = assay: Antitumour activity against human AsPC1/AG1 cells xenografted in SCID mouse assessed as increase in cell differentiation marker krt20 mRNA expression level at 100 mg/kg, po bid for 14 days starting from 7th day post tumor inoculation and measured at 4 hrs post last dose by qRT-PCR analysis; format: functional, organism-based
In short: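 Male SCID mice bearing s.c. AsPC-1/AG1 tumours (3×10^7 cells in PBS), dosed orally twice daily for 14 days from day 7 after inoculation; vehicle 0.5% MC400. Tumours collected 4 h after last dose; angptl4 and krt20 mRNA measured by qPCR, fold induction relative to baseline.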

[12] = Antitumour activity against human AsPC1/AG1 cells xenografted in SCID mouse assessed as minimal dose required for reduction in tumor volume administered orally bid for 14 days starting from 7th day post tumor inoculation; format: functional; conditions: ASPC1, po, 336 h, read-out: MED; in short: as §2
[13] = Toxicity in Crlj:CD1(ICR) mouse assessed as serum hematocrit value at 200 mg/kg, po bid for 4 days by micro-hematocrit method (reference value: 44.1%); format: organism-based; conditions: in vivo, 96 h

| Structure (SMILES) | Emax [1] [%] | EC50 [2] [nM] | AUC [3] [ng·h/mL] | Emax [4] [%] | CLint scaled at 0.5 h [5] [mL/min/kg] | further results |
| --- | --- | --- | --- | --- | --- | --- |
| CCCc1nc2ccccc2n1Cc1ccc2c(c1)COc1cc(F)ccc1/C2=C(\C)c1noc(=O)[nH]1 | 104 | – | 1480 | 11.7 | – | – |
| CCCc1nc2c(C)cccc2n1Cc1ccc2c(c1)COc1ccccc1/C2=C(\C)c1noc(=O)[nH]1 | – | – | – | – | > 415 | – |
| C/C(=C1/c2ccc(Cn3c(C4CC4)nc4c(Cl)nccc43)cc2COc2cc(F)ccc21)c1noc(=O)[nH]1 | 105 | 24 to 59 | – | 13.7 | 167 | – |
| COCc1nc2cc(Cl)ccn2c1Cc1ccc2c(c1)COc1cc(F)ccc1/C2=C(\C)c1noc(=O)[nH]1 | 106 | – | 2450 | 9 | – | – |
| C/C(=C1/c2ccc(Cn3c(C4CC4)nc4c(Cl)ccnc43)cc2COc2cc(F)ccc21)c1noc(=O)[nH]1 | 101 | 32 to 38 | – | 10.3 | 38.3 | – |
| CCCc1nc2c(C)cccc2n1Cc1ccc2c(n1)COc1ccccc1/C2=C(\C)c1noc(=O)[nH]1 | – | 86 | – | – | > 415 | – |
| CCc1ccc(CCOc2ccc(CC3SC(=O)NC3=O)cc2)nc1 (centres undefined) [PIOGLITAZONE] | – | – | – | – | – | Activity [6]: 41% |
| CCCc1nc2c(C)cccc2n1Cc1ccc2c(c1)OCc1ncccc1/C2=C(\C)c1noc(=O)[nH]1 | – | 2190 | – | – | 34.3 | – |
| CCCc1nc2ccccc2n1Cc1ccc2c(c1)COc1c(F)cccc1/C2=C(\C)c1noc(=O)[nH]1 | 101 | 4.4 | – | 8.7 | 377 | – |
| C/C(=C1/c2ccc(Cn3c(C4CC4)nc4cscc43)cc2COc2cc(F)ccc21)c1noc(=O)[nH]1 | 105 | 21 | 196 | 13.7 | 41.7 | – |
| CCCc1nc2ccccc2n1Cc1ccc2c(c1)COc1ccc(F)cc1/C2=C(\C)c1noc(=O)[nH]1 | 102 | – | – | 6.9 | > 415 | – |

Further lines, with some results ahead:

| Emax [1] [%] | EC50 [2] [nM] | AUC [3] [ng·h/mL] | Emax [4] [%] | CLint scaled at 0.5 h [5] [mL/min/kg] | Structure (SMILES) | further results |
| --- | --- | --- | --- | --- | --- | --- |
| 112 | 13 | 5510 | 13.5 | – | C/C(=C1/c2ccc(Cc3c(C4CC4)nc4cc(F)ccn34)cc2COc2cc(F)ccc21)c1noc(=O)[nH]1 | – |
| 106 | 19 | 3750 | 9.8 | – | C/C(=C1/c2ccc(Cc3c(C4CC4)nc4ccccn34)cc2COc2cc(F)ccc21)c1noc(=O)[nH]1 | – |
| 102 | 11 | 1710 | 15.1 | 66.7 | C/C(=C1/c2ccc(Cc3c(C4CC4)nc4ccc(Cl)cn34)cc2COc2cc(F)ccc21)c1noc(=O)[nH]1 | – |
| 110 | 23 | 8760 | 9.7 | 33.3 | C/C(=C1/c2ccc(Cc3c(C4CC4)nc4c5c(ccn34)OCC5)cc2COc2cc(F)ccc21)c1noc(=O)[nH]1 | – |
| 103 | – | 6890 | 10.6 | – | C/C(=C1/c2ccc(Cc3c(C4CC4)nc4c(Cl)cccn34)cc2COc2cc(F)ccc21)c1noc(=O)[nH]1 | Activity (Homo sapiens [7]): Active; inhibition (Homo sapiens [8]): Active; inhibition (Homo sapiens [9]): Active; Activity [10]: 42.9%; Activity (Homo sapiens [11]): Active; minimal effective dose [12]: 12.5 to 25 mg/kg; Activity [13]: 42% |
| 96 | 7.3 | 1090 | 7.4 | 21.7 | COCc1nc2c(Cl)cccn2c1Cc1ccc2c(c1)COc1cc(F)ccc1/C2=C(\C)c1noc(=O)[nH]1 | – |
| 101 | 3.6 | 10200 | 12.6 | – | C/C(=C1/c2ccc(Cc3c(C4CC4)nc4cc(Cl)ccn34)cc2COc2cc(F)ccc21)c1noc(=O)[nH]1 | – |
